Reference: paper PMC6839502 (Journal of Alzheimer's Disease, 2019)
“And” between values parts separate entries of the source, which are not always exact repeats. Equal values may be shown once. “Also recorded” adds a separate entry of the source.

What was measured:
CSF Aβ fragments = assay: CSF Aβ fragments, sAβPPα and sAβPPβ after multiple doses; format: in vivo, human; details: healthy adults
How it was run: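 Healthy adults (18–55 y), randomized double-blind placebo-controlled, oral QD for 14 days, fasted on Days 1, 7, and 14. Lumbar-puncture CSF was taken on Day –3 (B8271004) or Day 0 (B8271001) and on Day 15, 24 h post last dose. Total Aβ was measured by DELFIA (LLOQ 391.0 pg/mL). Ln change from baseline was analysed by ANCOVA with treatment as a fixed effect and ln baseline as covariate, then converted to percent change versus pooled placebo with 2-sided 80% CI.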

plasma Aβ fragments = assay: Plasma Aβ fragments after single and multiple doses; format: in vivo, human; details: 275 mg, on Day 1
How it was run: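 Healthy adults, oral QD dosing versus placebo, Part B. Pre-dose blood was drawn on Days 1, 2, 4, 7, 10, and 14. Plasma Aβ1–40 was measured by DELFIA (LLOQ 12.1 pg/mL). Log change from baseline was analysed by mixed-model repeated measures: treatment, time, and their interaction as fixed effects, subject as random effect, and log baseline as covariate. Results were expressed as placebo-adjusted reduction.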

CSF Aβ1–40 and Aβ1–42 = assay: Population PK/PD model of CSF Aβ1–40 and Aβ1–42; parameters: species or system human; details: in approximately 50% of subjects, simulated
How it was run: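 Population PK/PD model built on pooled data from both studies: CSF Aβ at baseline plus one steady-state trough value. Indirect-response model in which plasma drug concentration lowers the Aβ production rate. Population PK parameters were fixed. CSF turnover rates were fixed at 0.084/h (Aβ1–40) and 0.12/h (Aβ1–42), taken from a separate serial-CSF study.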

[1] = Safety and tolerability in study B8271007; format: in vivo, human; details: 100 mg QD
[2] = ECG QTcF change in SAD and MAD studies; format: in vivo, human
BACE1 over BACE 2 = details: radioligand binding assay; cited from earlier work
dogs = details: long-term toxicology / chronic dosing for up to 9 months; cited from earlier work
Aβ40 and Aβ42 = details: animal studies, subcutaneous administration; cited from earlier work
hERG = details: in vitro and in vivo preclinical safety and toxicology studies; cited from earlier work

**Q.** What does the source list for `C[C@H]1C[C@H]2CSC(N)=N[C@@]2(c2nc(NC(=O)c3ccc(OC(F)F)cn3)cs2)CO1` [PF-06751979]?
**A.** CSF Aβ1–38 percent change from baseline to Day 15 (2-sided 80% CI) (CSF Aβ fragments; 50 mg QD 14 days, B8271001): –58.4 (–61.34, –55.28) %; CSF Aβ1–40 percent change from baseline to Day 15 (2-sided 80% CI) (CSF Aβ fragments; 50 mg QD 14 days, B8271001): –70.2 (–74.20, –65.52) %; CSF Aβ1–40 placebo-adjusted percent change from baseline to Day 15 (2-sided 80% CI) (CSF Aβ fragments; 50 mg QD 14 days, B8271001): –68.1 (–75.87, –57.86) %; CSF Aβ1–42 percent change from baseline to Day 15 (2-sided 80% CI) (CSF Aβ fragments; 50 mg QD 14 days, B8271001): –71.9 (–74.97, –68.57) %; CSF Aβ total percent change from baseline to Day 15 (2-sided 80% CI) (CSF Aβ fragments; 50 mg QD 14 days, B8271001): –64.0 (–66.62, –61.25) %; CSF Aβx-38 percent change from baseline to Day 15 (2-sided 80% CI) (CSF Aβ fragments; 50 mg QD 14 days, B8271001): –60.2 (–63.42, –56.67) %; CSF Aβx-40 percent change from baseline to Day 15 (2-sided 80% CI) (CSF Aβ fragments; 50 mg QD 14 days, B8271001): –60.4 (–63.71, –56.76) %; CSF Aβx-42 percent change from baseline to Day 15 (2-sided 80% CI) (CSF Aβ fragments; 50 mg QD 14 days, B8271001): –64.3 (–67.21, –61.11) %; CSF sAβPPα percent change from baseline to Day 15 (2-sided 80% CI) (CSF Aβ fragments; 50 mg QD 14 days, B8271001): 48.4 (38.56, 58.98) %; CSF sAβPPβ percent change from baseline to Day 15 (2-sided 80% CI) (CSF Aβ fragments; 50 mg QD 14 days, B8271001): –70.6 (–72.23, –68.93) %; CSF Aβ1–38 percent change from baseline to Day 15 (2-sided 80% CI) (CSF Aβ fragments; 125 mg QD 14 days, B8271004): –80.3 (–81.51, –79.06) %; CSF Aβ1–40 percent change from baseline to Day 15 (2-sided 80% CI) (CSF Aβ fragments; 125 mg QD 14 days, B8271004): –85.5 (–86.45, –84.38) %; CSF Aβ1–40 placebo-adjusted percent change from baseline to Day 15 (2-sided 80% CI) (CSF Aβ fragments; 125 mg QD 14 days, B8271004): –83.8 (–85.65, –81.78) %; CSF Aβ1–42 percent change from baseline to Day 15 (2-sided 80% CI) (CSF Aβ fragments; 125 mg QD 14 days, B8271004): –86.4 (–87.40, –85.28) %; CSF Aβ total percent change from baseline to Day 15 (2-sided 80% CI) (CSF Aβ fragments; 125 mg QD 14 days, B8271004): –80.1 (–81.01, –79.18) %; CSF Aβx-38 percent change from baseline to Day 15 (2-sided 80% CI) (CSF Aβ fragments; 125 mg QD 14 days, B8271004): –82.0 (–83.18, –80.74) %; CSF Aβx-40 percent change from baseline to Day 15 (2-sided 80% CI) (CSF Aβ fragments; 125 mg QD 14 days, B8271004): –81.0 (–82.16, –79.76) %; CSF Aβx-42 percent change from baseline to Day 15 (2-sided 80% CI) (CSF Aβ fragments; 125 mg QD 14 days, B8271004): –81.9 (–82.76, –80.91) %; CSF sAβPPα percent change from baseline to Day 15 (2-sided 80% CI) (CSF Aβ fragments; 125 mg QD 14 days, B8271004): 58.7 (48.89, 69.05) %; CSF sAβPPβ percent change from baseline to Day 15 (2-sided 80% CI) (CSF Aβ fragments; 125 mg QD 14 days, B8271004): –81.3 (–82.21, –80.27) %; CSF Aβ1–38 percent change from baseline to Day 15 (2-sided 80% CI) (CSF Aβ fragments; 275 mg QD 14 days, B8271004): –87.9 (–88.82, –86.98) %; CSF Aβ1–40 percent change from baseline to Day 15 (2-sided 80% CI) (CSF Aβ fragments; 275 mg QD 14 days, B8271004): –92.9 (–93.54, –92.25) %; CSF Aβ1–40 placebo-adjusted percent change from baseline to Day 15 (2-sided 80% CI) (CSF Aβ fragments; 275 mg QD 14 days, B8271004): –92.1 (–93.15, –90.98) %; CSF Aβ1–42 percent change from baseline to Day 15 (2-sided 80% CI) (CSF Aβ fragments; 275 mg QD 14 days, B8271004): –93.6 (–94.22, –92.93) %; CSF Aβ total percent change from baseline to Day 15 (2-sided 80% CI) (CSF Aβ fragments; 275 mg QD 14 days, B8271004): –86.5 (–87.26, –85.74) %; CSF Aβx-38 percent change from baseline to Day 15 (2-sided 80% CI) (CSF Aβ fragments; 275 mg QD 14 days, B8271004): –90.1 (–90.91, –89.23) %; CSF Aβx-40 percent change from baseline to Day 15 (2-sided 80% CI) (CSF Aβ fragments; 275 mg QD 14 days, B8271004): –87.6 (–88.55, –86.62) %; CSF Aβx-42 percent change from baseline to Day 15 (2-sided 80% CI) (CSF Aβ fragments; 275 mg QD 14 days, B8271004): –86.6 (–87.43, –85.76) %; CSF sAβPPα percent change from baseline to Day 15 (2-sided 80% CI) (CSF Aβ fragments; 275 mg QD 14 days, B8271004): 81.7 (67.79, 96.85) %; CSF sAβPPβ percent change from baseline to Day 15 (2-sided 80% CI) (CSF Aβ fragments; 275 mg QD 14 days, B8271004): –84.3 (–85.28, –83.26) %; Maximum observed (placebo-adjusted) reduction in CSF Aβ1–42 (CSF Aβ fragments; 275 mg QD, 24 h after Day 14 dose): ~93% and 92.9%; Maximum observed placebo-adjusted reduction in plasma Aβ1–40, multiple doses (plasma Aβ fragments): 88.3%; Predicted average reduction of CSF Aβ1–40 and Aβ1–42 at steady state (CSF Aβ1–40 and Aβ1–42; 30 mg QD): approximately 60%; Predicted average reduction of CSF Aβ1–40 and Aβ1–42 at steady state (CSF Aβ1–40 and Aβ1–42; 75 mg QD): ~80%; Predicted average reduction of CSF Aβ1–40 and Aβ1–42 at steady state (CSF Aβ1–40 and Aβ1–42; 110 mg QD): ~85%; ALT elevation, one subject ([1]; period 2, Day 7): 2.12 ×ULN; AST elevation, one subject ([1]; period 2, Day 7): 1.23 ×ULN; AST peak, one subject ([1]; period 2, Day 12): 1.75 ×ULN; ALT peak, one subject ([1]; period 2, Day 13): 3.33 ×ULN; Maximum placebo-adjusted mean QTcF change from baseline ([2]; 275 mg QD for 14 days, 90% CI: 4.5, 21.1): 12.8 ms; Maximum placebo-adjusted mean QTcF change from baseline ([2]; single dose 540 mg, 90% CI: 7.6, 22.2): 14.9 ms; Selectivity for BACE1 over BACE2 (BACE1 over BACE 2): 26.6 fold; Hair color (pigmentation) change (dogs): did not reveal any evidence of hair color change; also recorded: did not reveal pigmentation changes; Aβ40 and Aβ42 in the brain and CSF (Aβ40 and Aβ42): robust reductions; hERG inhibition (hERG): weak hERG inhibition
